Assay results reported in ChEMBL document CHEMBL1165909, “Analgesic, anti-pyretic and DNA cleavage studies of novel pyrimidine derivatives of coumarin moiety” (Eur J Med Chem, 2010).
Active and inactive are the calls of the source. The calls are words filed in the database; no cut-off is given here.

Experiments:
Rattus norvegicus [1] = assay: Antipyretic activity against brewer's yeast-induced hyperthermia in albino Wistar rat assessed as change in rectal temperature at 100 mg/kg, po after 3 hrs (reference value: 32.80 +/- 0.09 degC); assay type: functional
Rattus norvegicus [2] = assay: Analgesic activity in albino Wistar rat assessed as reaction time required for tail flicking at 25 mg/kg, po after 30 mins by tail-flick method (reference value: 3.97 +/- 0.287 sec); assay type: functional
Rattus norvegicus [3] = assay: Antipyretic activity against brewer's yeast-induced hyperthermia in albino Wistar rat assessed as change in rectal temperature at 100 mg/kg, po after 5 hrs (reference value: 34.36 +/- 0.14 degC); assay type: functional
Rattus norvegicus [4] = assay: Acute toxicity in albino Wistar rat assessed as sedation at up to 3 g/kg, po after 24 hrs; assay type: organism-based; settings: in vivo, 3000 mg/kg
How it was run: (§1)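 Albino rats of either sex, groups of six, dosed from 100 up to 3000 mg kg^-1 body weight. Watched continuously for 8 h for signs such as altered motor activity, ataxia, tremors, convulsions, sedation and lacrimation. Killed at 24 h; stomach, intestine and liver inspected under magnifying lenses for ulcer-haemorrhagic spots.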

Rattus norvegicus [5] = assay: Analgesic activity in albino Wistar rat assessed as reaction time required for tail flicking at 25 mg/kg, po after 90 mins by tail-flick method (reference value: 3.87 +/- 0.355 sec); assay type: functional
Rattus norvegicus [6] = assay: Acute toxicity in albino Wistar rat assessed as ulceration at up to 3 g/kg, po after 24 hrs; assay type: organism-based; settings: in vivo, 3000 mg/kg; how it was run: as §1
Rattus norvegicus [7] = assay: Acute toxicity in albino Wistar rat assessed as convulsion at up to 3 g/kg, po after 24 hrs; assay type: organism-based; settings: in vivo, 3000 mg/kg; how it was run: as §1
Rattus norvegicus [8] = assay: Acute toxicity in albino Wistar rat assessed as mortality at up to 3 g/kg, po after 24 hrs; assay type: organism-based; settings: in vivo, 3000 mg/kg; how it was run: as §1
Rattus norvegicus [9] = assay: Acute toxicity in albino Wistar rat assessed as tremors at up to 3 g/kg, po after 24 hrs; assay type: organism-based; settings: in vivo, 3000 mg/kg; how it was run: as §1
Rattus norvegicus [10] = assay: Acute toxicity in albino Wistar rat assessed as intestine ulcerhaemorrhagic spots at up to 3 g/kg, po after 24 hrs; assay type: organism-based; settings: in vivo, 3000 mg/kg; how it was run: as §1
Rattus norvegicus [11] = assay: Acute toxicity in albino Wistar rat assessed as haemorrhagic spots at up to 3 g/kg, po after 24 hrs; assay type: organism-based; settings: in vivo, 3000 mg/kg; how it was run: as §1
Rattus norvegicus [12] = assay: Antipyretic activity against brewer's yeast-induced hyperthermia in albino Wistar rat assessed as change in rectal temperature at 100 mg/kg, po after 1 hr (reference value: 33.78 +/- 0.18 degC); assay type: functional
Rattus norvegicus [13] = assay: Antipyretic activity against brewer's yeast-induced hyperthermia in albino Wistar rat assessed as change in rectal temperature at 100 mg/kg, po after 6 hrs (reference value: 33.44 +/- 0.18 degC); assay type: functional
Rattus norvegicus [14] = assay: Analgesic activity in albino Wistar rat assessed as reaction time required for tail flicking at 25 mg/kg, po after 60 mins by tail-flick method (reference value: 4 +/- 0.360 sec); assay type: functional
Rattus norvegicus [15] = assay: Acute toxicity in albino Wistar rat assessed as stomach ulcerhaemorrhagic spots at up to 3 g/kg, po after 24 hrs; assay type: organism-based; settings: in vivo, 3000 mg/kg; how it was run: as §1
Nucleic Acid = assay: Induction of Escherichia coli DNA cleavage at 25 mg after 24 hrs by agarose gel electrophoresis method; assay type: nucleic-acid assay
How it was run: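 E. coli grown in nutrient broth 24 h at 37 °C. Genomic DNA isolated by SDS lysis, phenol (55 °C, 10 min), chloroform:isoamyl alcohol extraction and ethanol precipitation, dissolved in TAE. Compounds at 1 mg/ml in DMF added to DNA, incubated 2 h at 37 °C. Run on agarose gel at 50 V about 30 min, stained with ethidium bromide, bands compared with DNA marker.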

## Cc1ccc2oc(=O)cc(COc3ccc(-c4cc(-c5ccccc5)nc(S)n4)cc3)c2c1
Rattus norvegicus [1]
  T: 32.77 °C
Rattus norvegicus [2]
  Time: 4.5 s
Rattus norvegicus [3]
  T: 32.8 °C
Rattus norvegicus [4]
  Activity: Non-toxic
Rattus norvegicus [5]
  Time: 7.45 s
Rattus norvegicus [6]
  Activity: Non-toxic
Rattus norvegicus [7]
  Activity: Non-toxic
Rattus norvegicus [8]
  Activity: Non-toxic
Rattus norvegicus [9]
  Activity: Non-toxic
Rattus norvegicus [10]
  Activity: Non-toxic
Rattus norvegicus [11]
  Activity: Non-toxic
Rattus norvegicus [12]
  T: 32.55 °C
Rattus norvegicus [13]
  T: 31.98 °C
Rattus norvegicus [14]
  Time: 6.5 s
Rattus norvegicus [15]
  Activity: Non-toxic

## O=c1cc(COc2ccc(-c3cc(-c4ccccc4)nc(S)n3)cc2)c2c(ccc3ccccc32)o1
Rattus norvegicus [1]
  T: 31.98 °C
Rattus norvegicus [2]
  Time: 4.25 s
Nucleic Acid
  Activity: Active
Rattus norvegicus [3]
  T: 33.01 °C
Rattus norvegicus [4]
  Activity: Non-toxic
Rattus norvegicus [6]
  Activity: Non-toxic
Rattus norvegicus [7]
  Activity: Non-toxic
Rattus norvegicus [8]
  Activity: Non-toxic
Rattus norvegicus [9]
  Activity: Non-toxic
Rattus norvegicus [10]
  Activity: Non-toxic
Rattus norvegicus [11]
  Activity: Non-toxic
Rattus norvegicus [12]
  T: 32.92 °C
Rattus norvegicus [13]
  T: 32.66 °C
Rattus norvegicus [14]
  Time: 4.5 s
Rattus norvegicus [15]
  Activity: Non-toxic

## Cc1c(N(C)CS(=O)(=O)[O-])c(=O)n(-c2ccccc2)n1C.[Na+] [DIPYRONE SODIUM]
Rattus norvegicus [2]
  Time: 5.77 s
Rattus norvegicus [5]
  Time: 9.02 s
Rattus norvegicus [14]
  Time: 8.76 s

## O=c1cc(COc2ccc(-c3cc(-c4ccccc4)nc(S)n3)cc2)c2cc(Cl)ccc2o1
Rattus norvegicus [1]
  T: 32.61 °C
Rattus norvegicus [2]
  Time: 5.1 s
Rattus norvegicus [3]
  T: 32.84 °C
Rattus norvegicus [4]
  Activity: Non-toxic
Rattus norvegicus [5]
  Time: 8.5 s
Rattus norvegicus [6]
  Activity: Non-toxic
Rattus norvegicus [7]
  Activity: Non-toxic
Rattus norvegicus [8]
  Activity: Non-toxic
Rattus norvegicus [9]
  Activity: Non-toxic
Rattus norvegicus [10]
  Activity: Non-toxic
Rattus norvegicus [11]
  Activity: Non-toxic
Rattus norvegicus [12]
  T: 32.5 °C
Rattus norvegicus [13]
  T: 32.84 °C
Rattus norvegicus [14]
  Time: 7.54 s
Rattus norvegicus [15]
  Activity: Non-toxic

## Nc1nc(-c2ccccc2)cc(-c2ccc(OCc3cc(=O)oc4ccc(Cl)cc34)cc2)n1
Rattus norvegicus [1]
  T: 32.45 °C
Rattus norvegicus [2]
  Time: 5.02 s
Rattus norvegicus [3]
  T: 32.09 °C
Rattus norvegicus [4]
  Activity: Non-toxic
Rattus norvegicus [5]
  Time: 7.1 s
Rattus norvegicus [6]
  Activity: Non-toxic
Rattus norvegicus [7]
  Activity: Non-toxic
Rattus norvegicus [8]
  Activity: Non-toxic
Rattus norvegicus [9]
  Activity: Non-toxic
Rattus norvegicus [10]
  Activity: Non-toxic
Rattus norvegicus [11]
  Activity: Non-toxic
Rattus norvegicus [12]
  T: 32.74 °C
Rattus norvegicus [13]
  T: 32.54 °C
Rattus norvegicus [14]
  Time: 7 s
Rattus norvegicus [15]
  Activity: Non-toxic

## Cc1ccc2oc(=O)cc(COc3ccc(-c4cc(-c5ccccc5)nc(N)n4)cc3)c2c1
Rattus norvegicus [1]
  T: 31.68 °C
Rattus norvegicus [2]
  Time: 4.75 s
Rattus norvegicus [3]
  T: 33.3 °C
Rattus norvegicus [4]
  Activity: Non-toxic
Rattus norvegicus [5]
  Time: 7.25 s
Rattus norvegicus [6]
  Activity: Non-toxic
Rattus norvegicus [7]
  Activity: Non-toxic
Rattus norvegicus [8]
  Activity: Non-toxic
Rattus norvegicus [9]
  Activity: Non-toxic
Rattus norvegicus [10]
  Activity: Non-toxic
Rattus norvegicus [11]
  Activity: Non-toxic
Rattus norvegicus [12]
  T: 32.66 °C
Rattus norvegicus [13]
  T: 33 °C
Rattus norvegicus [14]
  Time: 6.75 s
Rattus norvegicus [15]
  Activity: Non-toxic

## Cc1ccc2c(COc3ccc(-c4cc(-c5ccccc5)nc(S)n4)cc3)cc(=O)oc2c1
Rattus norvegicus [1]
  T: 32.66 °C
Rattus norvegicus [2]
  Time: 4.5 s
Nucleic Acid
  Activity: Active
Rattus norvegicus [3]
  T: 32.9 °C
Rattus norvegicus [4]
  Activity: Non-toxic
Rattus norvegicus [5]
  Time: 7.5 s
Rattus norvegicus [6]
  Activity: Non-toxic
Rattus norvegicus [7]
  Activity: Non-toxic
Rattus norvegicus [8]
  Activity: Non-toxic
Rattus norvegicus [9]
  Activity: Non-toxic
Rattus norvegicus [10]
  Activity: Non-toxic
Rattus norvegicus [11]
  Activity: Non-toxic
Rattus norvegicus [12]
  T: 32.81 °C
Rattus norvegicus [13]
  T: 31.82 °C
Rattus norvegicus [14]
  Time: 7.25 s
Rattus norvegicus [15]
  Activity: Non-toxic

## Cc1ccc2c(COc3ccc(-c4cc(-c5ccccc5)nc(O)n4)cc3)cc(=O)oc2c1
Rattus norvegicus [1]
  T: 32.84 °C
Rattus norvegicus [2]
  Time: 4.5 s
Nucleic Acid
  Activity: Active
Rattus norvegicus [3]
  T: 33.1 °C
Rattus norvegicus [4]
  Activity: Non-toxic
Rattus norvegicus [5]
  Time: 7.75 s
Rattus norvegicus [6]
  Activity: Non-toxic
Rattus norvegicus [7]
  Activity: Non-toxic
Rattus norvegicus [8]
  Activity: Non-toxic
Rattus norvegicus [9]
  Activity: Non-toxic
Rattus norvegicus [10]
  Activity: Non-toxic
Rattus norvegicus [11]
  Activity: Non-toxic
Rattus norvegicus [12]
  T: 32.4 °C
Rattus norvegicus [13]
  T: 32.4 °C
Rattus norvegicus [14]
  Time: 6.25 s
Rattus norvegicus [15]
  Activity: Non-toxic

## O=c1cc(COc2ccc(-c3cc(-c4ccccc4)nc(O)n3)cc2)c2cc(Cl)ccc2o1
Rattus norvegicus [1]
  T: 32.64 °C
Rattus norvegicus [2]
  Time: 4.02 s
Nucleic Acid
  Activity: Active
Rattus norvegicus [3]
  T: 33.28 °C
Rattus norvegicus [4]
  Activity: Non-toxic
Rattus norvegicus [5]
  Time: 4.25 s
Rattus norvegicus [6]
  Activity: Non-toxic
Rattus norvegicus [7]
  Activity: Non-toxic
Rattus norvegicus [8]
  Activity: Non-toxic
Rattus norvegicus [9]
  Activity: Non-toxic
Rattus norvegicus [10]
  Activity: Non-toxic
Rattus norvegicus [11]
  Activity: Non-toxic
Rattus norvegicus [12]
  T: 33.18 °C
Rattus norvegicus [13]
  T: 32.61 °C
Rattus norvegicus [14]
  Time: 4.04 s
Rattus norvegicus [15]
  Activity: Non-toxic

## O=c1cc(COc2ccc(-c3cc(-c4ccccc4)nc(O)n3)cc2)c2c(ccc3ccccc32)o1
Rattus norvegicus [1]
  T: 32.72 °C
Rattus norvegicus [2]
  Time: 5 s
Nucleic Acid
  Activity: Active
Rattus norvegicus [3]
  T: 32.82 °C
Rattus norvegicus [4]
  Activity: Non-toxic
Rattus norvegicus [5]
  Time: 8.87 s
Rattus norvegicus [6]
  Activity: Non-toxic
Rattus norvegicus [7]
  Activity: Non-toxic
Rattus norvegicus [8]
  Activity: Non-toxic
Rattus norvegicus [9]
  Activity: Non-toxic
Rattus norvegicus [10]
  Activity: Non-toxic
Rattus norvegicus [11]
  Activity: Non-toxic
Rattus norvegicus [12]
  T: 32.22 °C
Rattus norvegicus [13]
  T: 32.68 °C
Rattus norvegicus [14]
  Time: 8.25 s
Rattus norvegicus [15]
  Activity: Non-toxic

## Cc1ccc2c(COc3ccc(-c4cc(-c5ccccc5)nc(N)n4)cc3)cc(=O)oc2c1
Rattus norvegicus [1]
  T: 32.6 °C
Rattus norvegicus [2]
  Time: 5.1 s
Nucleic Acid
  Activity: Active
Rattus norvegicus [3]
  T: 33.8 °C
Rattus norvegicus [4]
  Activity: Non-toxic
Rattus norvegicus [5]
  Time: 7.5 s
Rattus norvegicus [6]
  Activity: Non-toxic
Rattus norvegicus [7]
  Activity: Non-toxic
Rattus norvegicus [8]
  Activity: Non-toxic
Rattus norvegicus [9]
  Activity: Non-toxic
Rattus norvegicus [10]
  Activity: Non-toxic
Rattus norvegicus [11]
  Activity: Non-toxic
Rattus norvegicus [12]
  T: 32.74 °C
Rattus norvegicus [13]
  T: 32.8 °C
Rattus norvegicus [14]
  Time: 6.75 s
Rattus norvegicus [15]
  Activity: Non-toxic

## Nc1nc(-c2ccccc2)cc(-c2ccc(OCc3cc(=O)oc4ccc5ccccc5c34)cc2)n1
Rattus norvegicus [1]
  T: 31.84 °C
Rattus norvegicus [2]
  Time: 4 s
Rattus norvegicus [3]
  T: 32.22 °C
Rattus norvegicus [4]
  Activity: Non-toxic
Rattus norvegicus [5]
  Time: 8 s
Rattus norvegicus [6]
  Activity: Non-toxic
Rattus norvegicus [7]
  Activity: Non-toxic
Rattus norvegicus [8]
  Activity: Non-toxic
Rattus norvegicus [9]
  Activity: Non-toxic
Rattus norvegicus [10]
  Activity: Non-toxic
Rattus norvegicus [11]
  Activity: Non-toxic
Rattus norvegicus [12]
  T: 32.8 °C
Rattus norvegicus [13]
  T: 31.88 °C
Rattus norvegicus [14]
  Time: 7.25 s
Rattus norvegicus [15]
  Activity: Non-toxic

## Nc1nc(-c2ccccc2)cc(-c2ccc(OCc3cc(=O)oc4c3ccc3ccccc34)cc2)n1
Rattus norvegicus [1]
  T: 31.4 °C
Rattus norvegicus [2]
  Time: 4.04 s
Rattus norvegicus [3]
  T: 32.51 °C
Rattus norvegicus [4]
  Activity: Non-toxic
Rattus norvegicus [5]
  Time: 5 s
Rattus norvegicus [6]
  Activity: Non-toxic
Rattus norvegicus [7]
  Activity: Non-toxic
Rattus norvegicus [8]
  Activity: Non-toxic
Rattus norvegicus [9]
  Activity: Non-toxic
Rattus norvegicus [10]
  Activity: Non-toxic
Rattus norvegicus [11]
  Activity: Non-toxic
Rattus norvegicus [12]
  T: 32.68 °C
Rattus norvegicus [13]
  T: 32.09 °C
Rattus norvegicus [14]
  Time: 4.75 s
Rattus norvegicus [15]
  Activity: Non-toxic
